Tests used:
[1] = species on record: Rattus norvegicus; assay: Ratio of Ki for adrenergic receptor alpha1 to Ki for 5HT1A receptor in CRL:CD(SD)BR-COBS rat brain
[2] = molecular target: T1, 5-hydroxytryptamine receptor 1A (Rattus norvegicus, UniProt P19327); assay: Displacement of [3H]8-OH-DPAT from 5HT1A receptor in CRL:CD(SD)BR-COBS rat hippocampus; format: tissue-based
T1 sequence (P19327 whole entry): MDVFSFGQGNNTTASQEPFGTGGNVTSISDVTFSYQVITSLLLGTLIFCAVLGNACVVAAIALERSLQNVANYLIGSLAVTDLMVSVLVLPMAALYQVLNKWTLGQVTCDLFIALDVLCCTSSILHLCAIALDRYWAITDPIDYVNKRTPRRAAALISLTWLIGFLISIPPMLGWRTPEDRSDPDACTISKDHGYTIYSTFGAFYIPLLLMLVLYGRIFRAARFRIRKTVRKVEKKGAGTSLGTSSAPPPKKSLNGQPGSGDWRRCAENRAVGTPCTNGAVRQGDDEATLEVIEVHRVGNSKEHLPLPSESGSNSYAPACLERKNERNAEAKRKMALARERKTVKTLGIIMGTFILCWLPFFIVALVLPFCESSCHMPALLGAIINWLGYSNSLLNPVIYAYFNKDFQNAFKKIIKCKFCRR
In short: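 Rat hippocampus homogenized in 50 mM Tris·HCl pH 7.4, spun at 50000g, warmed 10 min at 37 °C, washed, then resuspended in 50 mM Tris·HCl pH 7.7 with 10 µM pargyline and 4 mM CaCl2. Incubation used 1 nM [3H]8-OH-DPAT for 30 min at 25 °C. Nonspecific binding was defined with 10 µM 5-HT. Separation was by filtration. Ki is the mean ± SD of three experiments.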

[3] = Displacement of [3H]prazosin from adrenergic receptor alpha1 in CRL:CD(SD)BR-COBS rat brain cortex
In short: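 Cortical membranes were washed (50000g, 10 min at 37 °C) and suspended in 50 mM Tris·HCl pH 7.7 with 10 µM pargyline and 0.1% ascorbic acid. Incubation used 0.2 nM [3H]prazosin for 30 min at 25 °C. Nonspecific binding was defined with 3 µM phentolamine. Filtration was used. Ki is the mean ± SD of three experiments.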

[4] = molecular target: T1, 5-hydroxytryptamine receptor 1A; assay: Antagonist activity at 5HT1A receptor in CRL:CD(SD)BR-COBS rat hippocampus assessed as inhibition of 5-hydroxytryptamine-induced increase in [35S]GTPgammaS binding; format: functional, tissue-based
In short: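 Hippocampal membranes (rat, 200 µg protein/sample) were prepared as for 5-HT1A binding. Antagonists were tested at several concentrations with 10 µM 5-HT: 20 min preincubation at 37 °C, then 45 min at 37 °C with 0.1 nM [35S]GTPγS. Nonspecific binding was set with 10 µM GTPγS, followed by filtration. IC50 was fitted and converted to Ki by Cheng–Prusoff. Mean ± SD of three experiments.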

[5] = molecular target: T1, 5-hydroxytryptamine receptor 1A; assay: Agonist activity at 5HT1A receptor in CRL:CD(SD)BR-COBS rat hippocampus assessed as increase in [35S]GTPgammaS binding; format: functional, tissue-based
In short: (§1)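 Rat hippocampal membranes (200 µg protein/sample), washed in 50 mM Tris·HCl and resuspended in pH 7.7 Tris with 10 µM pargyline and 4 mM CaCl2. Graded drug concentrations were applied, with 20 min preincubation at 37 °C, then 45 min at 37 °C with 0.1 nM [35S]GTPγS. Nonspecific binding was set with 10 µM GTPγS, followed by GF/B filtration. Mean ± SD, three experiments.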

[6] = molecular target: T2, 5-hydroxytryptamine receptor 1A (Rattus norvegicus) (UniProt P19327); assay: Agonist activity at 5HT1A receptor in CRL:CD(SD)BR-COBS rat hippocampus assessed as increase in [35S]GTPgammaS binding relative to 5-hydroxytryptamine; format: functional, tissue-based
T2 sequence (whole entry): T1 sequence (P19327 whole entry)
In short: as §1, with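 “filtration. EC50 and Emax (vs 5-HT) came from curve fitting.” for “filtration.”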

[7] = molecular target: 5-hydroxytryptamine receptor 2A (Rattus norvegicus, UniProt P14842); assay: Displacement of [3H]ketanserin from 5HT2A receptor in CRL:CD(SD)BR-COBS rat brain cortex
5-hydroxytryptamine receptor 2A, sequence (P14842 whole entry): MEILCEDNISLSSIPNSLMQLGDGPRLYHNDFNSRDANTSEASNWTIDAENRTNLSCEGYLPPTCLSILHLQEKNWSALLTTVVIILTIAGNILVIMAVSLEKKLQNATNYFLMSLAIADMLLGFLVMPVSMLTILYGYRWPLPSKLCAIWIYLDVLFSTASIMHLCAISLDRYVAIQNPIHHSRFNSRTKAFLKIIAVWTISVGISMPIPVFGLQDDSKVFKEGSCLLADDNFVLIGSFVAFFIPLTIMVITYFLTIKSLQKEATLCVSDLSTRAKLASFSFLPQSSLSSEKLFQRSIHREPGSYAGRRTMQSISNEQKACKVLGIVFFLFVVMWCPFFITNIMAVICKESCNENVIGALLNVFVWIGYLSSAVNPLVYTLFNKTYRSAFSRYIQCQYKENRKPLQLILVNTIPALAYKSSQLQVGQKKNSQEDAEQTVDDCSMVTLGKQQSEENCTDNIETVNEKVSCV
In short: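 Cortex homogenate was washed, including 10 min at 37 °C, and resuspended in 50 mM Tris·HCl pH 7.7. Incubation used 0.35 nM [3H]ketanserin for 15 min at 37 °C. Nonspecific binding was defined with 1 µM methysergide. Filtration was used. Ki is the mean ± SD of three experiments.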

[8] = molecular target: D(1A) dopamine receptor (Rattus norvegicus, UniProt P18901); assay: Displacement of [3H]SCH23390 from dopamine D1 receptor in CRL:CD(SD)BR-COBS rat brain striatum
D(1A) dopamine receptor, sequence (P18901 whole entry): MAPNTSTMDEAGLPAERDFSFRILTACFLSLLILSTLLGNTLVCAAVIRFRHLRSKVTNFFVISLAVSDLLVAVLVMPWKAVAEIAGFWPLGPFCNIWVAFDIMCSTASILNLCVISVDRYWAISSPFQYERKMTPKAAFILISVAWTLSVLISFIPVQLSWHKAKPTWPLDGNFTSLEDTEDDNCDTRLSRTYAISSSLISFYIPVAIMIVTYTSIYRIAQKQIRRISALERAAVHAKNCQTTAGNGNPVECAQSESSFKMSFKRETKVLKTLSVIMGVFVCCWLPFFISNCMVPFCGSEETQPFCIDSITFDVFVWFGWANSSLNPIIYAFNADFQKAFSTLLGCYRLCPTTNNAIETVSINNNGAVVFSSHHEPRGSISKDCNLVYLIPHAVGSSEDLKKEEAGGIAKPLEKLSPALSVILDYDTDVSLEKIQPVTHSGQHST
In short: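 Striatal membranes were washed (50000g spins, 10 min at 37 °C), then held in 50 mM Tris·HCl pH 7.4 with 10 µM pargyline, 120 mM NaCl, 5 mM KCl, 2 mM CaCl2, 1 mM MgCl2 and 0.1% ascorbic acid. Incubation used 0.4 nM [3H]SCH23390 for 15 min at 25 °C. Nonspecific binding was defined with 10 µM (-)-cis-flupentixol. Filtration was used. Ki is the mean ± SD of three experiments.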

[9] = molecular target: D(2) dopamine receptor (Rattus norvegicus, UniProt P61169); assay: Displacement of [3H]spiperone from dopamine D2 receptor in CRL:CD(SD)BR-COBS rat brain striatum
D(2) dopamine receptor, sequence (P61169 whole entry): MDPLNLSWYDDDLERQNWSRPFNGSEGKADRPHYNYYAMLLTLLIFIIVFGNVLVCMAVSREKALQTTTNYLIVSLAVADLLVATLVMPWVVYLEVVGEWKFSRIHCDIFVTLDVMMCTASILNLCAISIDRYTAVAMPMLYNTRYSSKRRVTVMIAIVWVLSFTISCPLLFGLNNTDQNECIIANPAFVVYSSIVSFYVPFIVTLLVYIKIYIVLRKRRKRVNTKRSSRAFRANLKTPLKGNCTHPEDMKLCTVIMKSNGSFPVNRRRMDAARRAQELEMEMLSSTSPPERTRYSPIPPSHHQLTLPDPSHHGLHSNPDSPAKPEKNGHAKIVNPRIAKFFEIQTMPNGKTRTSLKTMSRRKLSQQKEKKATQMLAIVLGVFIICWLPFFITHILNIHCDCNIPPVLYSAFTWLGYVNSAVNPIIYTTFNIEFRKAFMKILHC

| Structure (SMILES) | Ratio Ki [1] | Ki [2] | Ki [3] | Ki [4] | EC50 [5] | Emax [6] | Ki [7] | Ki [8] | Ki [9] |
| --- | --- | --- | --- | --- | --- | --- | --- | --- | --- |
| COc1ccccc1N1CCN(CCCSc2nc3ccccc3o2)CC1 | 39 | 0.55 nM | 21.5 nM | – | – | – | – | – | – |
| COc1ccccc1N1CCN(CCCSc2nc3cc(Cl)ccc3s2)CC1 | 22 | 1 nM | 21.9 nM | – | – | – | – | – | – |
| COc1ccccc1N1CCN(CCSc2nc3ccccc3o2)CC1 | 4.11 | 67.2 nM | 276 nM | – | – | – | – | – | – |
| CCc1cc2c(=O)n(N)c(SCCCN3CCN(c4ccccc4OC)CC3)nc2s1 | – | – | – | 7.4 nM | – | – | – | – | – |
| COc1ccccc1N1CCN(CCCCCCSc2nc3ccccc3s2)CC1 | 53 | 1.3 nM | 46 nM | – | – | – | – | – | – |
| O=[N+]([O-])c1ccccc1N1CCN(CCSc2nc3ccccc3[nH]2)CC1 | 4.8 | 95.2 nM | 457 nM | – | – | – | – | – | – |
| O=[N+]([O-])c1ccccc1N1CCN(CCCSc2nc3ccccc3o2)CC1 | 9 | 14.1 nM | 127 nM | – | – | – | – | – | – |
| COc1ccccc1N1CCN(CCSc2nc3ccccc3[nH]2)CC1 | 7.25 | 33.1 nM | 240 nM | – | – | – | – | – | – |
| CCC1=CC2C(=O)N(N)C(SCCCN3CCN(c4ncccn4)CC3)=NC2S1 (stereo unspecified) | – | – | – | – | 1210 nM | 38% | – | – | – |
| COc1ccccc1N1CCN(CCCSc2nc3ccccc3s2)CC1 | 114 | 0.29 nM | 33.2 nM | 1.7 nM | – | – | 96.1 nM | 1280 nM | 25.8 nM |
| COc1ccccc1N1CCN(CCCSc2nc3cc(Cl)ccc3o2)CC1 | 53 | 0.88 nM | 46.7 nM | – | – | – | – | – | – |
| O=[N+]([O-])c1ccccc1N1CCN(CCSc2nc3ccccc3s2)CC1 | > 5.87 | 1700 nM | > 10000 nM | – | – | – | – | – | – |
| COc1ccccc1N1CCN(CCCSc2nc3ccccc3n2C)CC1 | 74 | 0.27 nM | 20 nM | – | – | – | – | – | – |
| O=[N+]([O-])c1ccccc1N1CCN(CCCSc2nc3ccccc3[nH]2)CC1 | 4.66 | 16.6 nM | 77.4 nM | – | – | – | – | – | – |
| COc1ccccc1N1CCN(CCCCSc2nc3ccccc3s2)CC1 | 61 | 0.27 nM | 16.6 nM | – | – | – | 106 nM | 2000 nM | 58.3 nM |
| O=[N+]([O-])c1ccccc1N1CCN(CCSc2nc3ccccc3o2)CC1 | 5.87 | 326 nM | 1920 nM | – | – | – | – | – | – |
| NCCc1c[nH]c2ccc(O)cc12 | – | – | – | – | – | 100% | – | – | – |
| O=C1c2ccccc2S(=O)(=O)N1CCCCN1CCN(c2ncccn2)CC1 [IPSAPIRONE] | 36 | – | 200 nM | – | – | – | – | – | – |
| O=[N+]([O-])c1ccccc1N1CCN(CCCSc2nc3ccccc3s2)CC1 | 26 | 9.6 nM | 249 nM | – | – | – | – | – | – |
| c1cnc(N2CCN(CCCSc3nc4ccccc4s3)CC2)nc1 | 131 | 2.5 nM | 328 nM | – | – | – | 183 nM | > 10000 nM | 532 nM |
| COc1ccccc1N1CCN(CCCCSc2nc3ccccc3o2)CC1 | 830 | 0.094 nM | 78 nM | 6.6 nM | – | – | 298 nM | 1600 nM | 37.3 nM |
| c1ccc(N2CCN(CCCSc3nc4ccccc4o3)CC2)nc1 | 61 | 1.6 nM | 98 nM | – | – | – | 174 nM | > 10000 nM | 429 nM |
| COc1ccccc1N1CCN(CCSc2nc3ccccc3s2)CC1 | 6.63 | 31.2 nM | 207 nM | – | – | – | – | – | – |
| c1ccc(N2CCN(CCCSc3nc4ccccc4s3)CC2)nc1 | 100 | 0.78 nM | 77.7 nM | – | 204 nM | 33% | 78.8 nM | 5630 nM | 462 nM |
| COc1ccccc1N1CCN(CCCCCCSc2nc3ccccc3o2)CC1 | 101 | 0.52 nM | 52.5 nM | 1.3 nM | – | – | 207 nM | 922 nM | 46.6 nM |
| COc1ccccc1N1CCN(CCCSc2nc3ccccc3[nH]2)CC1 | 26 | 1 nM | 25.9 nM | – | – | – | – | – | – |
| c1cnc(N2CCN(CCCSc3nc4ccccc4o3)CC2)nc1 | 111 | 14.9 nM | 1650 nM | – | – | – | – | – | – |
